{"source": "ChEMBL document CHEMBL5705888", "about": "“Substrate specificity and inhibitors of LRRK2, a protein kinase mutated in Parkinson's disease” (Biochem J, 2009)", "key": {"[1]": {"target": "T1, MAP kinase-activated protein kinase 5 (Homo sapiens) (UniProt Q8IW41)", "T1 sequence (whole entry)": "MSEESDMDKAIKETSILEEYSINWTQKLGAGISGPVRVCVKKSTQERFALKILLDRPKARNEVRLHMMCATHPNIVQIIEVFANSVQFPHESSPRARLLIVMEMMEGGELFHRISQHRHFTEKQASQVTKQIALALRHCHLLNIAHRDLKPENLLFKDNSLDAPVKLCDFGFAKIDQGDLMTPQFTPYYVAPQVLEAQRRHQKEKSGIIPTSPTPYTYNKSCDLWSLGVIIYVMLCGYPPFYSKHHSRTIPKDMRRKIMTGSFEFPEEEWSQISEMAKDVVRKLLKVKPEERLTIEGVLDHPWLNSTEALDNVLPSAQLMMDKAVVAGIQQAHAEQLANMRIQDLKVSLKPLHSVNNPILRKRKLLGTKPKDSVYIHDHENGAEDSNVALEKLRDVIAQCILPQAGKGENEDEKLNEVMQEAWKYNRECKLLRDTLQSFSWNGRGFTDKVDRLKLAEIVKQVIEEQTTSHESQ", "assay": "Inhibition of PRAK (unknown origin) at 1 uM incubated for 30 mins in presence of [gamma-33P]ATP by multidrop micro reagent based assay relative to control; values are per cent of control"}, "[2]": {"target": "MAP kinase-interacting serine/threonine-protein kinase 1 (Homo sapiens) (UniProt Q9BUB5)", "sequence (Q9BUB5 whole entry, looked up)": "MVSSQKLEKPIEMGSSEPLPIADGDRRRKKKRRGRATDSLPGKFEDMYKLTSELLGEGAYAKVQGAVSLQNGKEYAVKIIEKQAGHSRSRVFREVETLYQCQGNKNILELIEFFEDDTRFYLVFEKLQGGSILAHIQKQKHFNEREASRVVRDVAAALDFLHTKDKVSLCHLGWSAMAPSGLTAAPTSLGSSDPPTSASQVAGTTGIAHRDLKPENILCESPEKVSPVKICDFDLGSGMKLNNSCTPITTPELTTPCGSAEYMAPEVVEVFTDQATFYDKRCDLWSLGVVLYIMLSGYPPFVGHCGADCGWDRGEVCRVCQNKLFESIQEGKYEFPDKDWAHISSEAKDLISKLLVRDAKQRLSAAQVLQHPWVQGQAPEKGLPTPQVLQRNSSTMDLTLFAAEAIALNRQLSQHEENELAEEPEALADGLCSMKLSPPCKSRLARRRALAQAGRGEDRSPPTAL", "assay": "Inhibition of MNK1 (unknown origin) at 1 uM incubated for 30 mins in presence of [gamma-33P]ATP by multidrop micro reagent based assay relative to control; values are per cent of control"}, "[3]": {"target": "T2, NUAK family SNF1-like kinase 1 (Homo sapiens) (UniProt O60285)", "T2 sequence (whole entry)": "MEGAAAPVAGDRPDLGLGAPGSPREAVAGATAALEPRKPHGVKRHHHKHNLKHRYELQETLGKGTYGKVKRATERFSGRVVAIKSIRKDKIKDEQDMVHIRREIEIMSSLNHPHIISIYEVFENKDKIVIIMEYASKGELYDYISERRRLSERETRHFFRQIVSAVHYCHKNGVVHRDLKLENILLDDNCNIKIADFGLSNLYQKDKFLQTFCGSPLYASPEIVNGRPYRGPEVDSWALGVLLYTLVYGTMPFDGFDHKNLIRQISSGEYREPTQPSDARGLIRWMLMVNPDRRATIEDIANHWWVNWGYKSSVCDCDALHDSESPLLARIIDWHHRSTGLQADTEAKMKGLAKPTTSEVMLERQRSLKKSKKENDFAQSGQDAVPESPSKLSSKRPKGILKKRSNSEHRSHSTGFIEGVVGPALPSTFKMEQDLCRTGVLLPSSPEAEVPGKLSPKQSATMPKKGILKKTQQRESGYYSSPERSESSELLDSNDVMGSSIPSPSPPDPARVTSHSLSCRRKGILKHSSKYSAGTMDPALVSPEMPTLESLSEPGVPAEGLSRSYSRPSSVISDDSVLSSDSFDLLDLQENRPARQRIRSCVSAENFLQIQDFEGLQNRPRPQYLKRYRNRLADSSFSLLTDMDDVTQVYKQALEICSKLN", "assay": "Inhibition of NUAK1 (unknown origin) at 1 uM incubated for 30 mins in presence of [gamma-33P]ATP by multidrop micro reagent based assay relative to control", "in_short": "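Single-concentration screen across a panel of 85 protein kinases. Activity is expressed as a percentage of control incubations run without inhibitor.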"}, "[4]": {"target": "T3, Serine/threonine-protein kinase BRSK2 (Homo sapiens) (UniProt Q8IWQ3)", "T3 sequence (whole entry)": "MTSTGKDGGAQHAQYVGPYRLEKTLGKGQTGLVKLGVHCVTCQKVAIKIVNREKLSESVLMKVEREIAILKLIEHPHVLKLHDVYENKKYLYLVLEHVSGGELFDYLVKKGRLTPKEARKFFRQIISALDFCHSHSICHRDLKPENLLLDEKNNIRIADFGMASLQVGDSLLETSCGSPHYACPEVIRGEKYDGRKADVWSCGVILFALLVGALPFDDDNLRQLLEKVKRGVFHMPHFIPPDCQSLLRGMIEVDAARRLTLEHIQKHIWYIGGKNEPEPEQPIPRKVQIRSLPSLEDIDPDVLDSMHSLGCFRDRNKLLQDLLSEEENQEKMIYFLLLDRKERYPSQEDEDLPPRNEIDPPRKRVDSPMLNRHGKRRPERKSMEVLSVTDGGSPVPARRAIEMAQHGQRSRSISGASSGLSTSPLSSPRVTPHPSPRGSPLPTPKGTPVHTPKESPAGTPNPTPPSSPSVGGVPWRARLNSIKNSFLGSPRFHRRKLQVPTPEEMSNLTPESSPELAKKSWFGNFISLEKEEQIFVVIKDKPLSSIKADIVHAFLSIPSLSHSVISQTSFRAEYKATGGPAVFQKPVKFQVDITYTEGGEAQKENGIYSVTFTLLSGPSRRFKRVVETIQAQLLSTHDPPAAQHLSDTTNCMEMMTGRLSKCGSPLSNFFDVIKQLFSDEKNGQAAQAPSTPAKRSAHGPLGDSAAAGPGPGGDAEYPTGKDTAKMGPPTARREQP", "assay": "Inhibition of BRSK2 (unknown origin) at 1 uM incubated for 30 mins in presence of [gamma-33P]ATP by multidrop micro reagent based assay relative to control; values are per cent of control"}, "[5]": {"target": "Serine/threonine-protein kinase pim-1 (Homo sapiens) (UniProt P11309)", "sequence (P11309 whole entry, looked up)": "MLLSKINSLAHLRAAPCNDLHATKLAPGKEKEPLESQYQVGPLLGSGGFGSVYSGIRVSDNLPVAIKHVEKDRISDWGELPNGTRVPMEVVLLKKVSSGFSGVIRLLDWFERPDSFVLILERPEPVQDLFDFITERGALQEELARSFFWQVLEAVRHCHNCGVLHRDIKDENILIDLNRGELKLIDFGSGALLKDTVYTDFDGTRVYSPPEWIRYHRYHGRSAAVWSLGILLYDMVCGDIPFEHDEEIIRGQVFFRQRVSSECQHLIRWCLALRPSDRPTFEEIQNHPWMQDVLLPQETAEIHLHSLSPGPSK", "assay": "Inhibition of PIM1 (unknown origin) at 10 uM incubated for 30 mins in presence of [gamma-33P]ATP by multidrop micro reagent based assay relative to control; values are per cent of control"}, "[6]": {"target": "RAC-alpha serine/threonine-protein kinase (Homo sapiens) (UniProt P31749)", "sequence (P31749 whole entry)": "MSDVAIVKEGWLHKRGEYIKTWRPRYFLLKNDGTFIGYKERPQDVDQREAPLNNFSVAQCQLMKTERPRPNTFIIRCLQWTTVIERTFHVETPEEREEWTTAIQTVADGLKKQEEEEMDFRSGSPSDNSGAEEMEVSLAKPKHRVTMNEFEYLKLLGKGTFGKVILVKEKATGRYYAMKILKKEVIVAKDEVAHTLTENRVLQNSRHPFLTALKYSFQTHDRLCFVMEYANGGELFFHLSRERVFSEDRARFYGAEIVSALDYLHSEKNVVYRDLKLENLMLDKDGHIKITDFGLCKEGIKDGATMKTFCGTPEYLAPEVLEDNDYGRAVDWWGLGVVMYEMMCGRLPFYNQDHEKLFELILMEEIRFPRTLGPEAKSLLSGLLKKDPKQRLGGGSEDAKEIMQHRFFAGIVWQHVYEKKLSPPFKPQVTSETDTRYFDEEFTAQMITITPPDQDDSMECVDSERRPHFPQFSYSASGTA", "assay": "Inhibition of PKBalpha (unknown origin) at 10 uM incubated for 30 mins in presence of [gamma-33P]ATP by multidrop micro reagent based assay relative to control; values are per cent of control"}}, "data": [{"smiles": "CC1=C(C(=O)Nc2cc3cn[nH]c3cc2F)C(c2ccc(C(F)(F)F)cc2)CC(=O)N1", "note": "(configuration not stated)", "values": [{"measurement": "residual activity", "setting": "[1]", "result": 92, "unit": "%"}, {"measurement": "residual activity", "setting": "[2]", "result": 91, "unit": "%"}, {"measurement": "inhibition", "setting": "[3]", "result": 51, "unit": "%"}, {"measurement": "residual activity", "setting": "[4]", "result": 91, "unit": "%"}]}, {"smiles": "Cc1cncc2cccc(S(=O)(=O)N3CCCNC[C@@H]3C)c12", "values": [{"measurement": "residual activity", "setting": "[2]", "result": 50, "unit": "%"}, {"measurement": "inhibition", "setting": "[3]", "result": 51, "unit": "%"}, {"measurement": "residual activity", "setting": "[4]", "result": 17, "unit": "%"}]}, {"smiles": "CCN(CC)CCNC(=O)c1c(C)[nH]c(/C=C2\\C(=O)Nc3ccc(F)cc32)c1C", "values": [{"measurement": "residual activity", "setting": "[1]", "result": 75, "unit": "%"}]}, {"smiles": "C[C@@H](N)[C@H]1CC[C@H](C(=O)Nc2ccncc2)CC1", "values": [{"measurement": "residual activity", "setting": "[5]", "result": 94, "unit": "%"}, {"measurement": "residual activity", "setting": "[6]", "result": 56, "unit": "%"}]}, {"smiles": "O=S(=O)(c1cccc2cnccc12)N1CCCNCC1", "note": "[FASUDIL]", "values": [{"measurement": "residual activity", "setting": "[5]", "result": 84, "unit": "%"}, {"measurement": "residual activity", "setting": "[6]", "result": 27, "unit": "%"}]}]}
